Assay outcomes: PubChem, Broad Institute
The entries come from a sample that favours hits as a whole.
GASC1 inh – inhibitors of GASC-1 (KDM4C) histone demethylase, primary screen, biochemical, single concentration HTS | Lysine-specific demethylase 4C (Homo sapiens), Q9H3R0 | GST-KDM4C 2-372, H3K9me3 peptide, LANCE TR-FRET | inhibition, % at 12.5 µM | 96,000 compounds, 0.15% hits | AID 720574, 2013;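 active = mean replicate inhibition above about 25%, with at least 55% of replicates also reaching it, limit read from the data, passing the limit was not always enough; inconclusive = only one of those two conditions met; inactive = neither condition met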
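System: N-terminal GST-fused human GASC-1 (KDM4C) fragment, residues 2-372; amount: enzyme final amount 10 nM; incubation: reaction 30 min RT, detection step 1 h RT; medium: HEPES buffer, pH 7.5, plus ascorbate; technique: LANCE TR-FRET, Eu antibody, ULight-streptavidin, EDTA, ex 340 nm, em 618/671 nm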
IDH1 mut inh – inhibitors of IDH1 R132H reductase, primary screen, biochemical, plate reader, single point | inhibition, % at 10 µM | 70,000 compounds, 0.18% hits | Isocitrate dehydrogenase [NADP] cytoplasmic (Homo sapiens), O75874 | diaphorase/resazurin fluorescence, 60 min; in the data active = inhibition above about 34%; inconclusive = no clear call, values can overlap the other calls; inactive = below about 11%;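 note: 0% = DMSO and 100% = no enzyme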
Target sequence (O75874 whole entry R132H): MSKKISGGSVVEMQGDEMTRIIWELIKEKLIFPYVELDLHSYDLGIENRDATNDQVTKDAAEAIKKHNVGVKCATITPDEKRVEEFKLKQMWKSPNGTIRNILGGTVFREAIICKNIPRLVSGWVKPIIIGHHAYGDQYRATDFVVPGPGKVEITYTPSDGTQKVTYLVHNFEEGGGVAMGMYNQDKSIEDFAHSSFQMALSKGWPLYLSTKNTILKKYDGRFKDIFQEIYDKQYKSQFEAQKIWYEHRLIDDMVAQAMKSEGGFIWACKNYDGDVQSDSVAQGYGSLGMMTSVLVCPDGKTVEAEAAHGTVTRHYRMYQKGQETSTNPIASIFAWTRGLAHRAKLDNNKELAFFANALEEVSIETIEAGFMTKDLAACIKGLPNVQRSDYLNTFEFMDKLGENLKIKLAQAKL
T cruzi growth-1 – T. cruzi intracellular proliferation inhibitors, primary screen, cell-based, beta-gal Tulahuen parasites, NIH3T3 host, luminescence | 77,000 compounds, 5.9% hits | T. cruzi beta-gal in NIH3T3, GalScreen luminescence, 90 h | inhibition, % at 8.34 µM;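 active = mean inhibition above about 93%, with at least 55% of replicates each passing it, limit read from the data, passing the limit was not always enough; inconclusive = only one of those two conditions holds; inactive = neither condition holds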
T cruzi growth-2 – T. cruzi intracellular proliferation inhibitors, confirmation, cell-based, NIH3T3 host, beta-gal parasite, luminescence, cherry-pick | shares compounds with T cruzi growth-1 | T. cruzi beta-gal in NIH3T3, GalScreen luminescence, 90 h | inhibition, % at 8.35 µM | 5,600 compounds, 72% hits;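 active = mean replicate inhibition above about 95% and at least 55% of replicates individually reaching it, limit read from the data; inconclusive = only one of the two criteria is met; inactive = neither criterion is met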
T cruzi growth-3 – inhibitors of intracellular T. cruzi replication, confirmation, NIH3T3 host cells, beta-gal parasites, cherry-pick, set 2; shares compounds with T cruzi growth-1; T. cruzi beta-gal in NIH3T3, GalScreen luminescence, 90 h; 5,600 compounds, 21% hits; inhibition, % at 2.09 µM; AID 651740, 2012;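 active = mean inhibition above about 95%, with at least 55% of replicates also reaching it, limit read from the data; inconclusive = meets just one of the two conditions; inactive = meets neither condition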;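 note: plate controls were neutral control median for no effect and positive control median for full effect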
3T3 cytotox – cytotoxicity in mouse NIH/3T3 fibroblasts, confirmation, cytotoxicity control for T. cruzi proliferation inhibitor project, cell-based, cherry-pick, single point | AID 651742, 2012 | shares compounds with T cruzi growth-1 | cytotoxicity (signal decrease), % at 8.35 µM | 5,600 compounds, 14% hits | NIH/3T3 viability, CellTiter-Glo ATP luminescence, 90 h;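 active = mean signal decrease across replicates above about 35% based on untreated-well scatter, with enough replicates individually passing, limit read from the data; inconclusive = no rule stated though some were filed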;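 note: 0% = median of neutral control wells and 100% = median of positive control wells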
3T3 cytotox 2 – NIH/3T3 fibroblast cytotoxicity, confirmation, cytotoxicity control, cell-based, cherry-pick, single point, set 2; shares compounds with T cruzi growth-1; NIH/3T3 viability, CellTiter-Glo ATP luminescence, 90 h; inhibition, % at 24.9 µM; 5,600 compounds, 56% hits;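 active = mean loss of cell viability signal at or above a set limit, and enough replicates individually reaching it; inconclusive = meets only the mean limit or only the replicate share; inactive = meets neither condition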;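 note: 0% = median of neutral control wells and 100% = median of positive control wells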
* = called active by the depositor; u = inconclusive; x = not tested or not shown.

SMILES	GASC1 inh	IDH1 mut inh	T cruzi growth-1	T cruzi growth-2	T cruzi growth-3	3T3 cytotox	3T3 cytotox 2
C/C=C/c1cnc2c(c1)C(=O)N([C@@H](C)CO)C[C@@H](C)[C@@H](CN(C)Cc1ccccc1F)O2	-4	0	x	x	x	x	x
C[C@@H]1CN([C@H](C)CO)C(=O)c2cccc(NC(=O)c3ccncc3)c2O[C@@H]1CN(C)S(=O)(=O)c1cccs1	11	1	-132	x	x	x	x
N#C[C@H]1[C@H](c2ccc(C#Cc3ccc(F)cc3)cc2)[C@H](CO)N1C(=O)C1CC1	-2	x	114*	102*	76	-13	80*
COc1cccc(CN2CCCCN3[C@H](CO)[C@H](c4ccc(-c5cccc(C#N)c5)cc4)[C@@H]3C2)c1	-3	x	111*	108*	101*	11	102*
COc1ccc(S(=O)(=O)Nc2ccc3c(c2)C(=O)N([C@@H](C)CO)C[C@H](C)[C@@H](CN(C)C(=O)CCC(F)(F)F)OCCCC[C@H](C)O3)cc1	3	-3	46	x	x	x	x
CN1C(=O)c2cc(NS(=O)(=O)c3ccc(Cl)cc3)ccc2OC[C@@H]2O[C@H](CC(=O)N3CCc4ccccc4C3)CC[C@@H]21	2	x	107*	108*	58	-1	8
COc1ccccc1NC(=O)N1CCCCN2[C@H](CO)[C@@H](c3ccc(C#CC4CCCC4)cc3)[C@@H]2C1	-1	x	102*	98*	68	26	105*
N#C[C@@H]1N[C@@H](CO)[C@H]1c1ccc(C#Cc2ccccc2F)cc1	-2	x	89	x	x	x	x
C[C@H]1CN([C@@H](C)CO)C(=O)c2cc(C3=CCCC3)cnc2O[C@H]1CN(C)Cc1ccccn1	4	0	-100	x	x	x	x
O=S(=O)(c1ccccc1)N1CCCCN2[C@H](CO)[C@H](c3ccc(C#Cc4cccnc4)cc3)[C@@H]2C1	0	x	102*	107*	68	8	35*
CCC(=O)N(C)C[C@H]1Oc2cc(C3=CCCCC3)ccc2S(=O)(=O)N([C@@H](C)CO)C[C@@H]1C	1	x	75	x	x	x	x
O=C(Nc1cccc(F)c1)N1CCCCN2[C@H](CO)[C@@H](c3ccc(C#Cc4ccccc4)cc3)[C@@H]2C1	0	x	88	x	x	x	x
C[C@@H]1CN([C@@H](C)CO)C(=O)c2cc(NC(=O)NC3CCCCC3)ccc2O[C@H]1CN(C)C	0	x	-29	x	x	x	x
COCC(=O)N1[C@H](C(=O)Nc2ccccc2)[C@@H](CO)[C@@H]2Cn3c(ccc(-c4cccnc4)c3=O)[C@@H]21	-2	x	-37	x	x	x	x
COc1ccccc1C#Cc1ccc2c(c1)O[C@H](CN(C)Cc1ccncc1)[C@H](C)CN([C@H](C)CO)S2(=O)=O	-1	0	112*	104*	84	28	7
COc1ccc(NC(=O)N(C)C[C@@H]2OCCCC[C@@H](C)Oc3ccc(NC(=O)c4ccncc4)cc3C(=O)N([C@H](C)CO)C[C@H]2C)cc1	1	x	24	x	x	x	x
CCCC(=O)N1CC2(CCN(C)CC2)c2c(n(C)c3cc(OC)ccc23)[C@@H]1CO	0	x	x	x	x	x	x
Cc1ccccc1S(=O)(=O)N1CCCCN2[C@H](C1)[C@@H](c1ccc(-c3cccc(F)c3)cc1)[C@@H]2CO	-1	x	u	111*	65	29	73*
CN(C)C(=O)c1ccc(-c2ccc(C3[C@H]4CNC[C@@H]3N4C(=O)NC3CCCC3)cc2)cc1 (stereo not given in full)	2	x	x	x	x	x	x
C[C@H](CO)N1C[C@H](C)[C@H](CN(C)C)Oc2cc(C#CC(C)(C)O)ccc2S1(=O)=O	2	-5	-11	x	x	x	x
CN(C)C(=O)C[C@H]1C[C@@H]2c3cc(NC(=O)Nc4ccccc4)ccc3O[C@@H]2[C@H](CO)O1	3	0	-42	x	x	x	x
C[C@@H]1CN([C@@H](C)CO)C(=O)c2cc(NC(=O)Nc3ccc(C(F)(F)F)cc3)ccc2O[C@@H](C)CCCCO[C@@H]1CN(C)C(=O)C1CCCCC1	0	1	102	x	x	x	x
